The test addresses T1, C5a anaphylatoxin chemotactic receptor 1 (Homo sapiens, UniProt P21730).
T1 sequence (P21730 whole entry): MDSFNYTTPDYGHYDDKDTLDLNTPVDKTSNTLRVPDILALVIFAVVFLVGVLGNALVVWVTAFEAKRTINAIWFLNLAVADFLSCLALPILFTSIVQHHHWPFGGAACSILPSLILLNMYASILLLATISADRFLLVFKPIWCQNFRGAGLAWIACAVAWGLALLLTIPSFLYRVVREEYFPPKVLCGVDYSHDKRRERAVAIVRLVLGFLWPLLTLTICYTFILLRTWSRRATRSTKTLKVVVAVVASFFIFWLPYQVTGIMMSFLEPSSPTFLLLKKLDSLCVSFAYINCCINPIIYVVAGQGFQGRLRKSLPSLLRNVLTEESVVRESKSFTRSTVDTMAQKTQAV
In words: Release of beta-glucuronidase from human polymorphonuclear leukocytes(PMN). The format is functional. An outline of the steps: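 Human PMNs pretreated with cytochalasin B (5 μg/mL, 10 min, 37 °C). 10^6 cells incubated with stimulant 60 min at 37 °C, then centrifuged. Supernatant reacted with 0.01 M p-nitrophenyl β-D-glucuronide in 0.1 M sodium acetate pH 4 for 18 h, in triplicate. Stopped with 0.4 M glycine pH 10. EC50 from dose-response.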

Where a SMILES comes first, the peptide text is derived from it. Where only a bound is given, the exact number is not on record here.

For the compound `CSCC[C@H](NC(=O)[C@H](CC(=O)O)NC(=O)[C@H](CCCCN)NC(=O)[C@H](Cc1ccccc1)NC(=O)[C@H](CO)NC(=O)[C@@H](N)Cc1ccc(O)cc1)C(=O)N[C@@H](CCC(N)=O)C(=O)N[C@@H](CC(C)C)C(=O)N1CCC[C@H]1C(=O)N[C@@H](CCCNC(=N)N)C(=O)O`, the EC50 (as a rule, the concentration giving half of the maximal effect) was greater than 1000 µM.

Compound `CSCC[C@H](NC(=O)[C@H](CC(=O)O)NC(=O)[C@H](CCCCN)NC(=O)[C@H](Cc1ccccc1)NC(=O)[C@H](CO)NC(=O)[C@@H](N)Cc1ccc(O)cc1)C(=O)N1CCC[C@H]1C(=O)N[C@@H](C)C(=O)NCC(=O)N[C@@H](CCCNC(=N)N)C(=O)O` showed an EC50 of 680 µM. For `CC(C)C[C@H](NC(=O)[C@@H]1CCCN1C(=O)[C@H](C)NC(=O)[C@H](CC(=O)O)NC(=O)[C@H](CCCCN)NC(=O)[C@H](Cc1ccccc1)NC(=O)[C@H](CO)NC(=O)[C@@H](N)Cc1ccc(O)cc1)C(=O)NCC(=O)N[C@@H](CCCNC(=N)N)C(=O)O`, the midpoint of the response, the EC50, lay at 207 µM.

In the case of `CSCC[C@H](NC(=O)[C@H](CC(=O)O)NC(=O)[C@H](CCCCN)NC(=O)[C@H](Cc1ccccc1)NC(=O)[C@H](CO)NC(=O)[C@@H](N)Cc1ccc(O)cc1)C(=O)N1CCC[C@H]1C(=O)N[C@@H](CC(C)C)C(=O)NCC(=O)N[C@@H](CCCNC(=N)N)C(=O)O`, the midpoint of the response, the EC50, lay at 80 µM. Against the preceding compound, the EC50 is about 2.6-fold lower. Under `CC(C)C[C@H](NC(=O)[C@@H]1CCCN1C(=O)[C@H](CS)NC(=O)[C@H](CC(=O)O)NC(=O)[C@H](CCCCN)NC(=O)[C@H](Cc1ccccc1)NC(=O)[C@H](CO)NC(=O)[C@@H](N)Cc1ccc(O)cc1)C(=O)N[C@@H](CS)C(=O)N[C@@H](CCCNC(=N)N)C(=O)O` (H-YSFKDCPLCR-OH) stands greater than 1000 µM; under H-ISHKDMQLGR-OH, 0.0123 µM. Under H-YSFKDCPLGR-OH stands greater than 1000 µM. The result for H-YSFKDMQLGR-OH reads 520 µM; that for H-YSFKDMQPGR-OH, 42 µM. As to H-YSFKGLLLGR-OH, the EC50 came out at 27.7 µM. The result for H-YSFKGMLLGR-OH reads 70 µM.

These data come from ChEMBL document CHEMBL1128551, “Decapeptide agonists of human C5a: the relationship between conformation and neutrophil response” (J Med Chem, 1995).
